For data set [1] the following is noted: estimated from literature data, cited from earlier work.
The subject of data set [2] is EWS-FLI1 and Sp1 mRNA. In words: TC32 xenograft tumor tissue mRNA analysis. It is filed as in vivo, mice. Conditions: tumors collected 6 h after the sixth dose, n = 3/group. A digest of the protocol: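 Three mice per group were taken from the q3dx8 IV xenograft study. Tumors were resected 6 h after the 6th dose, rinsed in sterile PBS, snap-frozen in liquid nitrogen and stored at −80 °C. Tissue was cut semifrozen and ground under liquid nitrogen. Total RNA was extracted in RLT lysis buffer with a silica-column kit.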

Data set [3] has as its system TC32 tumors. In words: TC32 cell line xenograft efficacy in nu/nu mice. It counts as in vivo. As to conditions: for effect on survival (and tumor volume) / median survival: q3dx8 IV, MTMox32E […] mg/kg, MTM 1 mg/kg; for median survival: vehicle 22 days. A digest of the protocol:
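TC32 cells in 1:1 RPMI (no FBS)/Matrigel, 1.0 × 10^6 cells per 100 μL, injected subcutaneously into the flank of female athymic nu/nu mice. Mice with tumors of at least 50 mm3 (14–28 days post implantation) were randomized. Dosing was IV bolus in 5% Kolliphor EL/2% DMSO/93% saline. Tumor volume was measured every 3 days, with euthanasia at 20 mm tumor length. Tumor volume was compared at day 16 by one-way ANOVA; survival by log-rank (Holm-Sidak).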

Data set [4] deals with Sp1, VEGFA and BCL-2 mRNA. Kind of data set: Target gene mRNA expression by qRT-PCR in PC3 cells. It is filed as cell-based. As to conditions: 6 h treatment. A digest of the protocol:
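PC3 cells, 300,000/well, were washed with DPBS at ~75% confluence (48–72 h). They were treated 6 h with test compound at 0, 100, 300, 1000 nM or mithramycin at 0, 30, 100, 300 nM. Cells were harvested by trypsin; RNA was isolated and cDNA made. qRT-PCR expression was calculated relative to GAPDH (ΔΔCt). Error bars are SEM of at least two biological replicates.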

The target of data set [5] is EWS-FLI1 (Homo sapiens, UniProt Q01543+Q01844). As to conditions: 10 μM, 6 h incubation, TC32 cells; DMSO control 48.9 °C.
The test system of data set [6] is EWS-FLI1 and NR0B1 protein. As to conditions: TC32 cells, 24 h, 10, 30 and 300 nM.
The subject of data set [7] is EWS-FLI1 mRNA. Kind of data set: Target gene mRNA expression by qRT-PCR in TC32 cells. It is filed as cell-based. Conditions: 6 h incubation. A digest of the protocol:
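TC32 cells, 300,000/well, were DPBS-washed at ~75% confluence (48–72 h). They were exposed 6 h to test compound at 0, 30, 100, 300 nM or mithramycin at 0, 10, 30, 100 nM. After trypsin collection, RNA was isolated and reverse-transcribed. mRNA was quantified by qRT-PCR relative to GAPDH (ΔΔCt). SEM is from at least two biological replicates.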

The test system of data set [8] is TC32 Ewing sarcoma cells. In words: 72 h growth inhibition. It is filed as cell-based.
The test system of data set [9] is EWS-FLI1 transcriptional activity (NR0B1 promoter). As to conditions: read-out: EC50 in a similar reporter cell line; cited from earlier work.
Data set [10] has as its system PC3 prostate cells. As to conditions: read-out: PC3 GI50, 72 h; cited from earlier work.
Data set [11] relates to TC32 Ewing sarcoma cells. Conditions: 72 h; cited from earlier work.
The test system of data set [12] is CMV promoter. As to conditions: cited from earlier work.
Data set [13] relates to EWS-FLI1 transcriptional activity (NR0B1 promoter). Kind of data set: Luciferase reporter assay, NR0B1 promoter, in TC32 cells. It counts as cell-based. As to conditions: read-out: EC50, NR0B1-mediated luciferase expression; 12 h incubation. Background: A reporter such as luciferase makes a cellular process visible.

pEC50: −log10 of the molar value. Read-outs that look alike come from different tables or passages of the source. Marks after values point to notes of the source that are not given here.

These results are taken from article PMC7810150 (Journal of medicinal chemistry, 2020).

For orientation: pEC50 means the negative decadic logarithm of the EC50, by convention in mol/L. The GI50 is the concentration that inhibits growth by half.

For the compound `CO[C@@H]([C@@H]1Cc2cc3cc(O[C@H]4CC(O[C@H]5CC(O)[C@H](O)C(C)O5)[C@H](O)C(C)O4)c(C)c(O)c3c(O)c2C(=O)[C@H]1O[C@H]1CC(O[C@H]2CC(O[C@H]3CC(O)[C@H](O)C(C)O3)[C@@H](O)C(C)O2)[C@H](O)C(C)O1)[C@@H](O)C(C)=O` (some centres unmarked) [EC-8042], the “clearance (CL/F)” value in data set [1] (IP, 24 mg/kg, CL/F) was 7197^b mL/h/kg. Further, in data set [1] (IP, 24 mg/kg), the “dose-normalized systemic exposure (AUC/D)” value was 202 kg·ng·h/mL/mg and the “volume of distribution (Vd)” value was 11259 mL/kg.
Regarding `CO[C@@H]([C@@H]1Cc2cc3cc(O[C@H]4C[C@@H](O[C@H]5C[C@@H](O)[C@H](O)[C@@H](C)O5)[C@H](O)[C@@H](C)O4)c(C)c(O)c3c(O)c2C(=O)[C@H]1O[C@H]1C[C@@H](O[C@H]2C[C@@H](O[C@H]3C[C@](C)(O)[C@H](O)[C@@H](C)O3)[C@@H](O)[C@@H](C)O2)[C@H](O)[C@@H](C)O1)[C@@H](O)C(C)=O` [MTM SK], in [1] (IV, 18 mg/kg), the “clearance (CL)” value was 2590 mL/h/kg, the “dose-normalized systemic exposure (AUC/D)” value is 386 kg·ng·h/mL/mg and the “volume of distribution (Vd)” value is 857 mL/kg.
With “(E)-3-(2′-{2-[(Methyl l-Phenylalanyl-l-tryptophanate)amino]-2-oxoethoxy}imino) MTM [MTMox32E]”, the “EWS-FLI1 and Sp1 mRNA levels in tumor” value in [2] is “reduced mRNA levels of both EWS-FLI1 (p = 0.002) and Sp1 (p = 0.04)”. Also, in data set [3], the “effect on survival (and tumor volume)” value is “significant in comparison to control (p = 0.0001) and MTM (p = 0.0385)”; the median survival was determined as 38 days. Further, the effect on survival entry in data set [3] (qMWFx2, 14 mg/kg) is “statistically significant improvement in survival over vehicle control group”. Moreover, the “Sp1, VEGFA and BCL-2 mRNA” value in data set [4] was “minimally affected Sp1, VEGFA, and BCL-2”. The “Tagg of EWS-FLI1” value in [5] was 51.7 °C. Moreover, in [6], the EWS-FLI1 protein levels result is recorded as “did not affect the protein levels of EWS-FLI1” and the NR0B1 protein expression result is “greatly diminished the expression of NR0B1”. The “EWS-FLI1 mRNA levels” value in data set [7] is “decreased EWS-FL1 mRNA levels in a concentration-dependent manner”. In addition, in [8], the “TC32 GI50” value stood at 79 nM.
As for mithramycin A [MTM], in data set [2], the “EWS-FLI1 and Sp1 mRNA levels in tumor” value is reported as “reduced Sp1 mRNA levels (p = 0.003), but not EWS-FLI1”. Also, in data set [9], the pEC50 was 7.00 to 8.30. Besides, in data set [3], the “effect on survival (and tumor volume)” value was “not statistically different than the control group” and the median survival was determined as 31 days. For the same compound, the GI50 in data set [10] is 83 nM. Besides, the “Sp1, VEGFA and BCL-2 mRNA” value in data set [4] was “minimally affected Sp1, VEGFA, and BCL-2”. The “TC32 GI50” value in data set [11] was 32 nM. Further, the “EWS-FLI1 mRNA levels” value in data set [7] is recorded as “decreased EWS-FL1 mRNA levels in a concentration-dependent manner”. Also, the “effect on cells expressing luciferase under the control of a CMV promoter” value in data set [12] is “had no effect”. In data set [13], the pEC50 was 7.17.
